Assay results reported in ChEMBL document CHEMBL2311502, “Discovery of novel and ligand-efficient inhibitors of Plasmodium falciparum and Plasmodium vivax N-myristoyltransferase” (J Med Chem, 2013).
Calls of active or inactive are those of the source. No cut-off for these calls is given here.

Key:
[1] = biological target: T1, Glycylpeptide N-tetradecanoyltransferase 1 (Homo sapiens, UniProt P30419); test: Binding affinity to human NMT1 after 10 to 20 mins by CPM fluorescence assay
T1 sequence (P30419 whole entry): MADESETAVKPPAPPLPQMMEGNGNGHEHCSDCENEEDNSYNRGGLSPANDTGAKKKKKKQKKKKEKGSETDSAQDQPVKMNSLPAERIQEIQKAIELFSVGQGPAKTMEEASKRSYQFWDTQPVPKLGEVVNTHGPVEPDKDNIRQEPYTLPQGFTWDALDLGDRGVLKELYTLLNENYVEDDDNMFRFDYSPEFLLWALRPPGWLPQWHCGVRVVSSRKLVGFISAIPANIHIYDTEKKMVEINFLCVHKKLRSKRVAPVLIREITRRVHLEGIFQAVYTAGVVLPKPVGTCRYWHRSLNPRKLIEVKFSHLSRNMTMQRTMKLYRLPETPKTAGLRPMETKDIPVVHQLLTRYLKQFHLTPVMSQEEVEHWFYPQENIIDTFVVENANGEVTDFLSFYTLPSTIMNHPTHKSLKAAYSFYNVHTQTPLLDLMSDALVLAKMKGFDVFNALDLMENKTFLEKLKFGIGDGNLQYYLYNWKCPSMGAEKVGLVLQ
Procedure, shortened: (§1)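 Ki derived from enzyme IC50 by the Cheng–Prusoff equation, which corrects for the differing Michaelis constants of each NMT. Each IC50 is the mean of two or more determinations.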

Plasmodium falciparum = test: Antiplasmodium activity against Chloroquine-sensitive later trophozoite form of Plasmodium falciparum 3D7 assessed as parasite growth inhibition after 48 hrs by FACS flow cytometric analysis; type: functional, organism-based; details: 3D7, 48 h
[2] = biological target: T2, Glycylpeptide N-tetradecanoyltransferase (Plasmodium falciparum (isolate 3D7), UniProt Q8ILW6); test: Binding affinity to Plasmodium falciparum NMT using GSNKSKPKDASQRRR-NH2 as substrate after 10 to 20 mins by CPM fluorescence assay; procedure, shortened: as §1
T2 sequence (Q8ILW6 whole entry): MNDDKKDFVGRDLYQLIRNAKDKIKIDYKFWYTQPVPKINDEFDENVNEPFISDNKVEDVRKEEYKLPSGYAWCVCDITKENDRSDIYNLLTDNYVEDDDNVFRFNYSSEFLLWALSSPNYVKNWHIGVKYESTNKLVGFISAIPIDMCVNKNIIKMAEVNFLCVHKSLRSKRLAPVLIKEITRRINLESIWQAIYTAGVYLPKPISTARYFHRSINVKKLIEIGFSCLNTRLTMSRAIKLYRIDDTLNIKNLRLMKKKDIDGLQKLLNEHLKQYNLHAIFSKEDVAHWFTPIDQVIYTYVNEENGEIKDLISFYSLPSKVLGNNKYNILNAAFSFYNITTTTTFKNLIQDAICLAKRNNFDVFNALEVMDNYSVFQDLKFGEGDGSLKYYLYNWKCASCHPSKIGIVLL

[3] = Binding affinity to recombinant Plasmodium vivax NMT using GSNKSKPKDASQRRR-NH2 as substrate after 10 to 20 mins by CPM fluorescence assay; procedure, shortened: as §1
[4] = biological target: Glycylpeptide N-tetradecanoyltransferase 1 (Homo sapiens) (UniProt P30419); test: Inhibition of human NMT1

Ki [1] [µM] | Ki [2] [µM] | inhibition activity call (active/not active) [4] | SMILES | EC50 (Plasmodium falciparum) [µM] | Ki [3] [nM]
4.41 | 3.37 | Active | O=C(OCc1ccccc1)c1sc2ccccc2c1OC1CCNCC1 | 4.2 | 2160
> 100 | 1.3 | inactive | CCOC(=O)c1sc2ccccc2c1OC1CCNCC1 | 14.6 | 1320
> 100 | 4.47 | inactive | CCOC(=O)c1oc2ccccc2c1OC1CCNCC1 | 61.4 | 1740
– | 0.83 | Active | COc1cccc(COC(=O)c2sc3ccccc3c2OC2CCNCC2)c1 | 2 | –

Second part, the compound before the results:

SMILES | Ki [1] [µM] | Ki [2] [µM] | inhibition activity call (active/not active) [4] | EC50 (Plasmodium falciparum) [µM] | Ki [3] [nM]
COc1cccc(CNC(=O)c2sc3ccccc3c2OC2CCNCC2)c1 | > 100 | > 100 | inactive | – | 2700
CCOC(=O)c1oc2cccc(OC3CCNCC3)c2c1C | > 100 | 13.6 | inactive | – | 14900
O=C(NCc1ccccc1)c1sc2ccccc2c1OC1CCNCC1 | 4.76 | 10.7 | Active | 8.1 | 1320
